{"source": "paper PMC7111624", "about": "(Phytochemistry, 2016)", "key": {"GLS": {"test_system": "GLS", "experiment": "Western blot expression level in U87-MG cells: GLS", "assay_type": "cell-based, human", "conditions": "10 µM, 48 h (Fig. S83)", "how_it_was_run": "(§1)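 U87-MG cells were treated for 48 h with test compound (5 or 10 μM) or left untreated as control. Protein was extracted and analysed by western blot, with β-actin as internal loading control.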"}, "PKM2": {"test_system": "PKM2", "experiment": "Western blot expression level in U87-MG cells: PKM2", "assay_type": "cell-based, human", "conditions": "10 µM, 48 h (Fig. S83)", "how_it_was_run": "as §1"}, "HK2": {"test_system": "HK2", "experiment": "Western blot expression level in U87-MG cells: HK2", "assay_type": "cell-based, human", "conditions": "10 µM, 48 h (Fig. S83)", "how_it_was_run": "as §1"}, "human erythrocytes": {"test_system": "human erythrocytes", "experiment": "Intracellular K+ uptake in erythrocytes", "assay_type": "cell-based", "conditions": "90 min", "how_it_was_run": "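Fresh human blood was spun at 660 g for 10 min at 4 °C. Erythrocytes were washed three times in GNS buffer (50 g/L glucose, 9 g/L NaCl) and made into a 50% suspension. Cells were treated with test compound in isotonic KCl for 90 min at 37 °C, with a positive control ionophore, then stopped on ice. They were washed five times in cold GNS, haemolysed in water overnight, and digested in HNO3/HClO4. K+ was measured by atomic absorption against a KCl calibration curve.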"}, "FASN": {"test_system": "FASN", "experiment": "Western blot expression level in U87-MG cells: FASN", "assay_type": "cell-based, human", "conditions": "10 µM, 48 h (Fig. S83)", "how_it_was_run": "as §1"}, "U251": {"test_system": "U251", "experiment": "SRB proliferation assay, U251 glioma cells", "assay_type": "cell-based, human", "conditions": "HA vs U251", "how_it_was_run": "(§2)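 Each ratio is the IC50 in normal human astrocytes divided by the IC50 in the glioma line. Glioma IC50 came from an SRB proliferation assay after 72 h of treatment across a concentration series. Doxorubicin was the positive control and untreated cells the negative control. Values are means ± S.D.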"}, "SHG-44": {"test_system": "SHG-44", "experiment": "SRB proliferation assay, SHG-44 glioma cells", "assay_type": "cell-based, human", "conditions": "HA vs SHG-44", "how_it_was_run": "as §2"}, "human astrocytes (HA)": {"test_system": "human astrocytes (HA)", "experiment": "Growth inhibition of normal human astrocytes", "assay_type": "cell-based", "conditions": "Astrocyte, read-out: IC50, human astrocytes (HA)"}, "U251 cells": {"test_system": "U251 cells", "experiment": "Cell cycle assay", "assay_type": "cell-based, human", "conditions": "U251, 0.8 μM, 12 h"}, "U87-MG": {"test_system": "U87-MG", "experiment": "SRB proliferation assay, U87-MG glioma cells", "assay_type": "cell-based, human", "conditions": "HA vs U87-MG", "how_it_was_run": "as §2"}, "U87-MG cells": {"test_system": "U87-MG cells", "experiment": "Cell cycle assay", "assay_type": "cell-based, human", "conditions": "0.8 μM, 12 h"}, "C6": {"test_system": "C6", "experiment": "SRB proliferation assay, C6 glioma cells", "assay_type": "cell-based, rat", "conditions": "HA vs C6", "how_it_was_run": "as §2"}}, "data": [{"smiles": "CC(C)[C@@H]1NC(=O)[C@H](C)OC(=O)[C@@H](C(C)C)NC(=O)[C@@H](C(C)C)OC(=O)[C@H](C(C)C)NC(=O)[C@H](C)OC(=O)[C@@H](C(C)C)NC(=O)[C@@H](C(C)C)OC(=O)[C@H](C(C)C)NC(=O)[C@H](C)OC(=O)[C@@H](C(C)C)NC(=O)[C@@H](C(C)C)OC1=O", "note": "[Compound 1, valinomycin]", "values": [{"measurement": "expression level of GLS", "setting": "GLS", "result": "remarkably reduced expression levels"}, {"measurement": "expression level of PKM2", "setting": "PKM2", "result": "little effect on the downregulation"}, {"measurement": "expression level of HK2", "setting": "HK2", "result": "remarkably reduced expression levels"}, {"measurement": "+ % increase of intracellular K+ = (Compound−CON)/CON × 100%", "setting": "human erythrocytes; 0.01 μM", "result": 19.06, "unit": "%"}, {"measurement": "K+ (intracellular, erythrocytes)", "setting": "human erythrocytes; 0.01 μM", "result": "3.81 ± 0.01", "unit": "mg/mL"}, {"measurement": "+ % increase of intracellular K+ = (Compound−CON)/CON × 100%", "setting": "human erythrocytes; 0.05 μM", "result": 83.43, "unit": "%"}, {"measurement": "K+ (intracellular, erythrocytes)", "setting": "human erythrocytes; 0.05 μM", "result": "5.87 ± 0.00", "unit": "mg/mL"}, {"measurement": "+ % increase of intracellular K+ = (Compound−CON)/CON × 100%", "setting": "human erythrocytes; 0.1 μM", "result": 75.63, "unit": "%"}, {"measurement": "K+ (intracellular, erythrocytes)", "setting": "human erythrocytes; 0.1 μM", "result": "5.62 ± 0.01", "unit": "mg/mL"}, {"measurement": "expression level of FANS", "setting": "FASN", "result": "remarkably reduced expression levels"}]}, {"smiles": "COc1cccc2c1C(=O)c1c(O)c3c(c(O)c1C2=O)C[C@@](O)(C(=O)CO)C[C@@H]3O[C@H]1C[C@H](N)[C@H](O)[C@H](C)O1", "note": "[Doxorubicin (DOX), Doxorubicin]", "values": [{"measurement": "Ratios of IC50HA/IC50GC, U251", "setting": "U251", "result": 3}, {"measurement": "Ratios of IC50HA/IC50GC, SHG-44", "setting": "SHG-44", "result": 5}, {"measurement": "IC50", "setting": "human astrocytes (HA)", "result": "8.7 ± 1.2", "unit": "µM"}, {"measurement": "G0/G1, percentage of cells", "setting": "U251 cells", "result": 71.45, "unit": "%"}, {"measurement": "G2/GM, percentage of cells", "setting": "U251 cells", "result": 13.04, "unit": "%"}, {"measurement": "S, percentage of cells", "setting": "U251 cells", "result": 15.51, "unit": "%"}, {"measurement": "Compound(G0/G1)−CON(G0/G1)", "setting": "U251 cells; increase vs control", "result": 26.97, "unit": "%"}, {"measurement": "Ratios of IC50HA/IC50GC, U87-MG", "setting": "U87-MG", "result": 22}, {"measurement": "G0/G1, percentage of cells", "setting": "U87-MG cells", "result": 90.65, "unit": "%"}, {"measurement": "G2/GM, percentage of cells", "setting": "U87-MG cells", "result": 3.83, "unit": "%"}, {"measurement": "S, percentage of cells", "setting": "U87-MG cells", "result": 5.52, "unit": "%"}, {"measurement": "Compound(G0/G1)−CON(G0/G1)", "setting": "U87-MG cells; increase vs control", "result": 49.69, "unit": "%"}, {"measurement": "Ratios of IC50HA/IC50GC, C6", "setting": "C6", "result": 17}]}]}
